By inhibition is commonly meant the relative decrease from the control value, in per cent.

Each structure is given as a SMILES string. Activity calls are given as the source filed them. No cut-off for these calls is given here.

The values below come from ChEMBL document CHEMBL2176910, “Identification of small molecule inhibitors of amyloid β-induced neuronal apoptosis acting through the imidazoline I(2) receptor” (J Med Chem, 2012).

The species named for assay [1] is Mus musculus. The assay is described as follows: Inhibition of imidazole receptor 2 in mouse hippocampal neurons assessed as reduction in tPA-induced Erk1/2 activation at 30 uM pre-incubated for 4 hrs before tPA stimulation by ELISA. The note with it: Hippocampus. The procedure, abridged:
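Primary mouse hippocampal neurons were stimulated with tPA (20 μg/mL, 1 h) with or without compound at 30 μM. Phospho-Erk1/2 was measured by ELISA with a phospho-specific antibody and normalized to total Erk1/2. Untreated cultures set the lower limit and tPA alone the upper limit.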
Background: An ELISA detects its analyte on a solid surface through an enzyme-linked reagent.

Assay [2] relates to Hippocampal neuron. The assay is described as follows: (§1) Neuroprotective activity in mouse hippocampal neurons assessed as Abeta-induced neuronal apoptosis at 30 uM pre-incubated for 4 hrs before Abeta challenge for 72 hrs by TUNEL assay (reference value: 100%). In kind it is functional. The note with it: Hippocampus. In a few lines: (§2)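 Aggregated Aβ (20 μM, 72 h) was applied to primary mouse hippocampal neurons with or without compound at 30 μM. Apoptosis was scored by TUNEL as the percentage of positive nuclei among total nuclei, referred to Aβ alone (100%). Medium-only cells were the negative control and DNase the positive control. n = 4, mean ± SEM, two-tailed Student's test.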

The test system of assay [3] is Hippocampal neuron. The assay is described as follows: Neuroprotective activity against Abeta-induced neuronal apoptosis in mouse hippocampal neurons assessed as reduction in total neuronal nuclei level at 30 uM pre-incubated for 4 hrs before Abeta challenge for 72 hrs by immunofluorescence microscopy. The assay is classed as functional, tissue-based. The note with it: Hippocampus. In a few lines: (§3)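 Primary mouse hippocampal neurons were exposed to Aβ (20 μM, 72 h) alone or with compound. Double immunofluorescence microscopy was then run for DNA fragmentation (TUNEL, green) and total neuronal nuclei (NeuN, red), with merged images. DNase-treated cells served as positive control.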

In assay [4] the test system is Hippocampal neuron. The assay is described as follows: Neuroprotective activity against Abeta-induced neuronal apoptosis in mouse hippocampal neurons assessed as reduction in DNA fragmentation at 30 uM pre-incubated for 4 hrs before Abeta challenge for 72 hrs by immunofluorescence microscopy. The assay is classed as functional, tissue-based. Particulars: Hippocampus. In a few lines:
as §3

A short description of assay [5]: Inhibition of radioligand binding to N-methyl D-aspartate receptor phencyclidine binding site at 10 uM. In a few lines: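 Radioligand binding panel. Values are average percentages of inhibition of specific binding, measured against potent standard ligands for each target.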
Assay [6] can be described thus: as §1. The assay is classed as functional, Hippocampus, Hippocampal neuron. The procedure, abridged:
as §2

The species named for assay [7] is Rattus norvegicus. The assay is described as follows: Displacement of [3H]2-BFI from rat imidazole receptor 2 in rat whole brain at 10 uM in presence of 1 uM yohimbine. For orientation: In a radioligand displacement assay an active substance lowers the binding of a labelled ligand.
Assay [8] is filed under the species Rattus norvegicus. The assay is described as follows: Displacement of [3H]idazoxan from rat cerebral cortex imidazole receptor 2 at 10 uM in presence of 1 uM yohimbine. In kind it is tissue-based.

For the compound `c1ccc(C2NCCc3sccc32)cc1` (configuration not stated), the “inhibition of tPA-induced Erk1/2 activation (active/inactive call)” value (shortened to “inhibition … (active/inactive call)”) in assay [1] was “Active”. In addition, in assay [2], the outcome was Active.

Turning to `CC12CC3CC(C)(C1)CC(N)(C3)C2` [MEMANTINE], the outcome in assay [3] and in assay [4] was Active. The “inhibition … (active/inactive call)” value in assay [1] is “Active”. The inhibition in assay [5] came to 92%. In addition, in assay [6], the Activity is 42.3%.

In the case of `c1ccc(-c2ncc3cc(-n4ccnc4)ccc3n2)cc1`, the inhibition in assay [7] is 92%; in assay [8], 66%.

`C[C@]12N[C@H](Cc3ccccc31)c1ccccc12`: in assay [1], the inhibition entry is “Active”. The inhibition in assay [5] was determined as 98%.

With `CN1CCn2cccc2C1c1ccccc1` (configuration not stated), in assay [1], the “inhibition … (active/inactive call)” value is “Active”. The result in assay [2] was Active.

Consider `c1ccc(C2NCCc3ccccc32)cc1` (configuration not stated), for which the “inhibition … (active/inactive call)” value in assay [1] is “Active”. For the same compound, the inhibition in assay [5] was 69%. Moreover, the result in assay [2] was inactive.

Take `c1csc(C2NCCc3ccccc32)c1` (configuration not stated): the “inhibition … (active/inactive call)” value in assay [1] was “Active”. In assay [2], the result was Active.

For `CN1CCCC2(CCCNC2)C1` (configuration not stated), the “inhibition … (active/inactive call)” value in assay [1] is “Active”. Moreover, in assay [2], the outcome was inactive.

With `CN1Cc2ccccc2C2CCc3ccccc3C21` (configuration not stated), the “inhibition … (active/inactive call)” value in assay [1] was “Active”. The result in assay [2] was inactive.
